Experimental data: the array DNA melting data of Ke et al. (doi:10.1101/2024.01.08.574731)

Key:
[1] = melting temperature; fluorescence melt of hairpins on a sequencing array, two-state fit, raised by 9.35 °C to match UV melts; conditions: sodium 0.088 M
Outline: (§1)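 Library hairpins on a sequenced MiSeq flow cell carried annealed Cy3 and quencher oligos, and their Cy3 fluorescence was imaged in 50 mM Na-HEPES pH 8.0 with 25 mM NaCl, in 2.5 °C steps up to 60 °C. Signals were normalised to Cy3 before quenching and to control constructs. Melting temperature and folding enthalpy were obtained from bootstrapped two-state fits, combined by inverse-variance weighting across four replicates, and the fitted temperatures were then raised by 9.35 °C to match UV melts.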

[2] = folding enthalpy; higher = less favourable; fluorescence melt of hairpins on a sequencing array, two-state fit; conditions: sodium 0.088 M
Outline: as §1

Row | Sequence | Tm [1] [°C] | folding enthalpy [2] [kcal/mol]
1 | GGTGGCGAAAGCCTTACC ((((((....)))..))) | 40.2 | -14
2 | GGTGGCGGAAACGCTACC (((.(((....))).))) | 59.9 | -39.8
3 | GGTGGGAAACCACC (((((....))))) | 62.4 | -24.4
4 | GGTGGGCGAAAGCCGACC (((.(((....))).))) | 61.9 | -19.6
5 | GGTGGTCCGAAAGGAACC (((..(((....)))))) | 48.9 | -14.1
6 | GGTGGTCGAAAGACAACC (((.(((....))).))) | 55.6 | -39.2
7 | GGTGGTGAAAACCACC ((((((....)))))) | 68.2 | -32.5
8 | GGTGGTGGAAACGCCACC (((((.(....).))))) | 63.5 | -35.4
9 | GGTGGTGGAAACGCCATC (.(((.(....).))).) | 46.6 | -22.8
10 | GGTGTAGGAAACTACACC (((((((....))))))) | 60.4 | -44.8
11 | GGTGTAGGAAACTACGTC (..((((....))))..) | 29.8 | -9.53
12 | GGTGTCCGAAAGGAGACC (((.(((....))).))) | 58.3 | -42.9
13 | GGTGTCCGAAAGGATACC (((.(((....))).))) | 59.9 | -41.5
14 | GGTGTCGAAAGACAACC ((((((....))).))) | 55.7 | -26.1
15 | GGTGTCGAAAGACCACC ((((((....))).))) | 49.7 | -27.6
16 | GGTGTCGAAAGACCGACC ((((((....)))..))) | 39.1 | -14.9
17 | GGTGTCGAAAGACTAACC ((((((....)))..))) | 40.4 | -20.9
18 | GGTGTCGAAAGACTTACC ((((((....)))..))) | 37.4 | -17.7
19 | GGTGTCGCGAAAGCGACC (((..(((....)))))) | 54 | -7.75
20 | GGTGTCGGAAACGATACC (((.(((....))).))) | 54.4 | -52
21 | GGTGTCTCGAAAGAGACC (((..(((....)))))) | 49.4 | -12.3
22 | GGTGTGACGAAAGTCACC (((..(((....)))))) | 43.6 | -7.87
23 | GGTGTGCCGAAAGGCACC (((..(((....)))))) | 49.7 | -7.6

Row | Sequence | Tm [1] [°C] | folding enthalpy [2] [kcal/mol]
24 | GGTGTGGGAAACCGCACC ((((.((....)).)))) | 60.4 | -42.9
25 | GGTGTGGGAAACTACACC (((((.(....).))))) | 52.6 | -46.6
26 | GGTGTTCGAAAGAAAACC (((.(((....))).))) | 45.2 | -25.3
27 | GGTGTTCGAAAGAAGACC (((.(((....))).))) | 50.5 | -40.4
28 | GGTGTTCGAAAGAATACC (((.(((....))).))) | 53.6 | -45.6
29 | GGTGTTGAAAAACACC ((((((....)))))) | 57.9 | -37
30 | GGTGTTGGAAACAACGTC (..((((....))))..) | 47.2 | -26.5
31 | GGTGTTGGAAACAGTACC (((..((....))..))) | 31.7 | -18.7
32 | GGTGTTGGAAACGACATC (.(((.(....).))).) | 33.2 | -21.3
33 | GGTGTTGGAAACGATACC (((.(.(....).).))) | 33.2 | -14.2
34 | GGTTACACGAAAGTGACC (((..(((....)))))) | 35.5 | -16.6
35 | GGTTACCCGAAAGGGACC (((..(((....)))))) | 35.2 | -12.9
36 | GGTTACCGAAAGGTACC (((.(((....)))))) | 51 | -20.4
37 | GGTTACGAAAGTAAACC ((((((....))).))) | 48.8 | -24.2
38 | GGTTACGAAAGTAACC ((((((....)))))) | 67.5 | -34.7
39 | GGTTACGAAAGTACTACC ((((((....)))..))) | 28.4 | -23.2
40 | GGTTACGAAAGTAGAACC ((((((....)))..))) | 37.8 | -18.2
41 | GGTTACGAAAGTAGGACC ((((((....)))..))) | 32 | -11.5
42 | GGTTACGAAAGTATAACC ((((((....)))..))) | 37.2 | -20
43 | GGTTACGCGAAAGCGACC (((..(((....)))))) | 37.2 | -12.4
44 | GGTTACGGAAACGTAACC (((((((....))))))) | 65.4 | -43
45 | GGTTAGCCGAAAGGCACC (((..(((....)))))) | 41.2 | -13.5
46 | GGTTAGGGAAACCCAACC ((((.((....)).)))) | 41 | -28.6

Row | Sequence | Tm [1] [°C] | folding enthalpy [2] [kcal/mol]
47 | GGTTAGGGAAACCTAACC (((((((....))))))) | 58.3 | -46.4
48 | GGTTAGGGAAACCTAGTC (..((((....))))..) | 28.7 | -11.7
49 | GGTTAGGGAAACTTAACC (((((.(....).))))) | 37.6 | -25.1
50 | GGTTAGTCGAAAGACACC (((..(((....)))))) | 35.5 | -17.2
51 | GGTTATGAAAATAACC ((((((....)))))) | 50.9 | -31.8
52 | GGTTATGGAAACATAGCC ((.((((....)))).)) | 43.8 | -31.1
53 | GGTTCAACGAAAGTTACC (((..(((....)))))) | 27.8 | -14.4
54 | GGTTCCGAAAGGACCACC ((((((....)))..))) | 44.3 | -14
55 | GGTTCCGAAAGGAGACC ((((((....))).))) | 47.6 | -23.8
56 | GGTTCCGCGAAAGCGACC (((..(((....)))))) | 28.4 | -8.82
57 | GGTTCCGGAAACAGAACC (((((.(....).))))) | 41.1 | -35.7
58 | GGTTCGACGAAAGTCACC (((..(((....)))))) | 24.9 | -11.9
59 | GGTTCGGCGAAAGCCACC (((..(((....)))))) | 28.7 | -9.35
60 | GGTTCTACGAAAGTAACC (((..(((....)))))) | 28.2 | -19.6
61 | GGTTCTCGAAAGAGGACC (((.(((....))).))) | 57.2 | -42.8
62 | GGTTCTGAAAAGAACC ((((((....)))))) | 59.2 | -33.3
63 | GGTTCTGGAAACAGAGTC (..((((....))))..) | 28.1 | -11.8
64 | GGTTGAGCGAAAGCTACC (((..(((....)))))) | 42.4 | -13.1
65 | GGTTGAGGAAACTCGATC (.(.(((....))).).) | 29.8 | -16.8
66 | GGTTGATCGAAAGATACC (((..(((....)))))) | 25.5 | -8.74
67 | GGTTGCCGAAAGGCCACC (((.(((....))).))) | 52.6 | -26.6
68 | GGTTGCGAAAGCAGCACC ((((((....)))..))) | 41 | -12.4
69 | GGTTGCGAAAGCATACC ((((((....))).))) | 51.8 | -28.7

Row | Sequence | Tm [1] [°C] | folding enthalpy [2] [kcal/mol]
70 | GGTTGCGAAAGCATGACC ((((((....)))..))) | 40.2 | -15.7
71 | GGTTGCGGAAACGCAGTC (..((((....))))..) | 36.1 | -12.8
72 | GGTTGGCGAAAGCCACC (((.(((....)))))) | 57.7 | -16.5
73 | GGTTGGGGAAACCCGATC (.(.(((....))).).) | 34.4 | -21.6
74 | GGTTGGGGAAACCTAGCC ((.(.((....)).).)) | 38 | -19.1
75 | GGTTGGGGAAACTCAACC (((((.(....).))))) | 51.1 | -38.4
76 | GGTTGGTCGAAAGACACC (((..(((....)))))) | 37 | -17.3
77 | GGTTGTCCGAAAGGAACC (((..(((....)))))) | 31.2 | -14.5
78 | GGTTGTGGAAACACAGCC ((.((((....)))).)) | 52.1 | -42.4
79 | GGTTGTGGAAACGTAACC ((((..(....)..)))) | 35.7 | -24.3
80 | GGTTTACGAAAGTATACC (((.(((....))).))) | 45.5 | -39.3
81 | GGTTTAGGAAACTGAACC ((((.((....)).)))) | 43.2 | -31.8
82 | GGTTTCCCGAAAGGGACC (((..(((....)))))) | 33.8 | -12.3
83 | GGTTTCGAAAGAAAAACC ((((((....)))..))) | 33.6 | -23.4
84 | GGTTTCGAAAGAAACC ((((((....)))))) | 64.2 | -40.8
85 | GGTTTCGAAAGAAGTACC ((((((....)))..))) | 29.8 | -12.7
86 | GGTTTCGGAAACGGAACC ((((.((....)).)))) | 52.6 | -45
87 | GGTTTGCGAAAGCACACC (((.(((....))).))) | 51.7 | -28.2
88 | GGTTTGGGAAACCAAACC (((((((....))))))) | 64.6 | -40.3
89 | GGTTTGGGAAACCAGACC (((.(((....))).))) | 47.8 | -33.1
90 | GGTTTGGGAAACTAGACC (((.(.(....).).))) | 30.7 | -18.1
91 | GTAAAAGAAATTTTAC ((((((....)))))) | 30.8 | -13
